Results as given in ChEMBL document CHEMBL1151448, “Comparative antianaerobic activities of doripenem determined by MIC and time-kill analysis” (2008).
Converted amounts (≈) assume the structure as drawn.

Experiments:
Assay type in all cases: functional
Bacteroides fragilis [1] = experiment: Antimicrobial activity against beta lactamase-positive Bacteroides fragilis isolated from intra-abdominal infection and pelvic inflammatory disease patients after 48 hrs by agar dilution method
In short: (§1)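 CLSI agar dilution on brucella blood agar supplemented with laked sheep blood, hemin and vitamin K. Inocula of about 1 × 10^5 CFU/spot were applied by Steers replicator, and plates were incubated 48 h at 35°C in an anaerobic glove box. MIC was the concentration giving marked growth reduction versus the anaerobic control plate. QC strains were included each run, and β-lactamase was detected by Cefinase disk.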

[2] = test system: Bacteroides thetaiotaomicron; experiment: Antimicrobial activity against beta lactamase-positive Bacteroides thetaiotaomicron isolated from intra-abdominal infection and pelvic inflammatory disease patients after 48 hrs by agar dilution method; in short: as §1
Bacteroides fragilis [3] = experiment: Antimicrobial activity against beta lactamase-positive Bacteroides fragilis isolated from intra-abdominal infection and pelvic inflammatory disease patients after 48 hrs by time kill analysis
In short: (§2)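 The MIC was read by inspecting macrodilution time-kill tubes. Vials held prereduced brucella broth with 5% laked horse blood cells, hemin 5 μg/ml and vitamin K1 1 μg/ml. Final inoculum was 10^6–10^7 CFU/ml, prepared inside the anaerobe chamber. Vials were incubated 48 h at 35°C in a shaking water bath.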

Prevotella intermedia [4] = experiment: Antimicrobial activity against beta lactamase-positive Prevotella intermedia isolated from intra-abdominal infection and pelvic inflammatory disease patients after 48 hrs by time kill analysis; in short: as §2
Finegoldia magna [5] = experiment: Antimicrobial activity against beta lactamase-positive Finegoldia magna isolated from intra-abdominal infection and pelvic inflammatory disease patients after 48 hrs by time kill analysis; in short: as §2
Clostridium perfringens [6] = experiment: Antimicrobial activity against Clostridium perfringens isolated from intra-abdominal infection and pelvic inflammatory disease patients after 48 hrs by time kill analysis
In short: (§3)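 Macrodilution in prereduced brucella broth with 5% laked horse blood cells, 5 μg/ml hemin and 1 μg/ml vitamin K1. Final inoculum 10^6 to 10^7 CFU/ml, prepared inside the anaerobe chamber. Vials incubated 48 h at 35°C in a shaking water bath. MIC read by inspecting the time-kill tubes, alongside an antibiotic-free growth control.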

Clostridioides difficile [7] = experiment: Antimicrobial activity against Clostridium difficile isolated from intra-abdominal infection and pelvic inflammatory disease patients after 48 hrs by time kill analysis; in short: as §3
Bacteroides ovatus = experiment: Antimicrobial activity against beta lactamase-positive Bacteroides ovatus isolated from intra-abdominal infection and pelvic inflammatory disease patients after 48 hrs by agar dilution method; in short: as §1
Phocaeicola vulgatus = experiment: Antimicrobial activity against beta lactamase-positive Bacteroides vulgatus isolated from intra-abdominal infection and pelvic inflammatory disease patients after 48 hrs by agar dilution method; in short: as §1
[8] = test system: Parabacteroides distasonis; experiment: Antimicrobial activity against beta lactamase-positive Bacteroides distasonis isolated from intra-abdominal infection and pelvic inflammatory disease patients after 48 hrs by agar dilution method; in short: as §1
Prevotella bivia = experiment: Antimicrobial activity against beta lactamase-positive Prevotella bivia isolated from intra-abdominal infection and pelvic inflammatory disease patients after 48 hrs by agar dilution method; in short: as §1
Prevotella disiens = experiment: Antimicrobial activity against beta lactamase-positive Prevotella disiens isolated from intra-abdominal infection and pelvic inflammatory disease patients after 48 hrs by agar dilution method; in short: as §1
Prevotella intermedia [9] = experiment: Antimicrobial activity against beta lactamase-positive Prevotella intermedia isolated from intra-abdominal infection and pelvic inflammatory disease patients after 48 hrs by agar dilution method; in short: as §1
Prevotella nigrescens = experiment: Antimicrobial activity against beta lactamase-positive Prevotella nigrescens isolated from intra-abdominal infection and pelvic inflammatory disease patients after 48 hrs by agar dilution method; in short: as §1
[10] = test system: Prevotella melaninogenica; experiment: Antimicrobial activity against beta lactamase-positive Prevotella melaninogenica isolated from intra-abdominal infection and pelvic inflammatory disease patients after 48 hrs by agar dilution method; in short: as §1
Prevotella denticola = experiment: Antimicrobial activity against beta lactamase-positive Prevotella denticola isolated from intra-abdominal infection and pelvic inflammatory disease patients after 48 hrs by agar dilution method; in short: as §1
Prevotella corporis = experiment: Antimicrobial activity against beta lactamase-positive Prevotella corporis isolated from intra-abdominal infection and pelvic inflammatory disease patients after 48 hrs by agar dilution method; in short: as §1
Prevotella buccae = experiment: Antimicrobial activity against beta lactamase-positive Prevotella buccae isolated from intra-abdominal infection and pelvic inflammatory disease patients after 48 hrs by agar dilution method; conditions: Segatella buccae; in short: as §1
[11] = test system: Porphyromonas asaccharolytica; experiment: Antimicrobial activity against Porphyromonas asaccharolyticus isolated from intra-abdominal infection and pelvic inflammatory disease patients after 48 hrs by agar dilution method; in short: as §1
Porphyromonas gingivalis = experiment: Antimicrobial activity against Porphyromonas gingivalis isolated from intra-abdominal infection and pelvic inflammatory disease patients after 48 hrs by agar dilution method; in short: as §1
Porphyromonas levii = experiment: Antimicrobial activity against Porphyromonas levii isolated from intra-abdominal infection and pelvic inflammatory disease patients after 48 hrs by agar dilution method; in short: as §1
Fusobacterium nucleatum = experiment: Antimicrobial activity against beta lactamase-positive Fusobacterium nucleatum isolated from intra-abdominal infection and pelvic inflammatory disease patients after 48 hrs by agar dilution method; in short: as §1
[12] = test system: Fusobacterium necrophorum; experiment: Antimicrobial activity against Fusobacterium necrophorum isolated from intra-abdominal infection and pelvic inflammatory disease patients after 48 hrs by agar dilution method; in short: as §1
Fusobacterium varium = experiment: Antimicrobial activity against Fusobacterium varium isolated from intra-abdominal infection and pelvic inflammatory disease patients after 48 hrs by agar dilution method; in short: as §1
Fusobacterium mortiferum = experiment: Antimicrobial activity against beta lactamase-positive Fusobacterium mortiferum isolated from intra-abdominal infection and pelvic inflammatory disease patients after 48 hrs by agar dilution method; in short: as §1
Finegoldia magna [13] = experiment: Antimicrobial activity against Finegoldia magna isolated from intra-abdominal infection and pelvic inflammatory disease patients after 48 hrs by agar dilution method; in short: as §1
Parvimonas micra = experiment: Antimicrobial activity against Micromonas micros isolated from intra-abdominal infection and pelvic inflammatory disease patients after 48 hrs by agar dilution method; in short: as §1
[14] = test system: Peptostreptococcus anaerobius; experiment: Antimicrobial activity against Peptostreptococcus anaerobius isolated from intra-abdominal infection and pelvic inflammatory disease patients after 48 hrs by agar dilution method; in short: as §1
Anaerococcus prevotii = experiment: Antimicrobial activity against Anaerococcus prevotii isolated from intra-abdominal infection and pelvic inflammatory disease patients after 48 hrs by agar dilution method; in short: as §1
Anaerococcus tetradius = experiment: Antimicrobial activity against Anaerococcus tetradius isolated from intra-abdominal infection and pelvic inflammatory disease patients after 48 hrs by agar dilution method; in short: as §1
[15] = test system: Peptoniphilus asaccharolyticus; experiment: Antimicrobial activity against Peptoniphilus asaccharolyticus isolated from intra-abdominal infection and pelvic inflammatory disease patients after 48 hrs by agar dilution method; in short: as §1
Clostridium perfringens [16] = experiment: Antimicrobial activity against Clostridium perfringens isolated from intra-abdominal infection and pelvic inflammatory disease patients after 48 hrs by agar dilution method
In short: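 CLSI agar dilution on brucella blood agar supplemented with laked sheep blood, hemin and vitamin K. Inoculum about 1 × 10^5 CFU/spot, applied by Steers replicator. Plates incubated 48 h at 35°C in an anaerobic glove box. MIC is the concentration giving marked growth reduction versus the anaerobic control plate. Standard QC strains included in each run.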

Clostridioides difficile [17] = experiment: Antimicrobial activity against Clostridium difficile isolated from intra-abdominal infection and pelvic inflammatory disease patients after 48 hrs by agar dilution method; in short: as §1
[Clostridium] innocuum = Antimicrobial activity against Clostridium innocuum isolated from intra-abdominal infection and pelvic inflammatory disease patients after 48 hrs by agar dilution method; in short: as §1
Thomasclavelia ramosa = experiment: Antimicrobial activity against Clostridium ramosum isolated from intra-abdominal infection and pelvic inflammatory disease patients after 48 hrs by agar dilution method; in short: as §1
[18] = test system: Paraclostridium bifermentans; experiment: Antimicrobial activity against Clostridium bifermentans isolated from intra-abdominal infection and pelvic inflammatory disease patients after 48 hrs by agar dilution method; in short: as §1
[19] = test system: Enterocloster clostridioformis; experiment: Antimicrobial activity against Clostridium clostridioforme isolated from intra-abdominal infection and pelvic inflammatory disease patients after 48 hrs by agar dilution method; in short: as §1
[20] = test system: Paeniclostridium sordellii; experiment: Antimicrobial activity against Clostridium sordellii isolated from intra-abdominal infection and pelvic inflammatory disease patients after 48 hrs by agar dilution method; conditions: Paraclostridium sordellii; in short: as §1
[21] = test system: Clostridium paraputrificum; experiment: Antimicrobial activity against Clostridium paraputrificum isolated from intra-abdominal infection and pelvic inflammatory disease patients after 48 hrs by agar dilution method; in short: as §1
Clostridium cadaveris = experiment: Antimicrobial activity against Clostridium cadaveris isolated from intra-abdominal infection and pelvic inflammatory disease patients after 48 hrs by agar dilution method; in short: as §1

Compound: CCC[C@@H]1C[C@@H](C(=O)N[C@@H]([C@H]2O[C@H](SC)[C@H](O)[C@@H](O)[C@H]2O)[C@H](C)Cl)N(C)C1 [CLINDAMYCIN]
- MIC50 (Bacteroides fragilis [1]): 1 µg/mL (≈ 2.35 µM)
- MIC90 (Bacteroides fragilis [1]): 4 µg/mL (≈ 9.41 µM)
- MIC50 [2]: 4 µg/mL (≈ 9.41 µM)
- MIC90 [2]: 8 µg/mL (≈ 18.8 µM)
- MIC (Bacteroides fragilis [3]): 0.5 µg/mL (≈ 1.18 µM)
- MIC (Prevotella intermedia [4]): 0.016 µg/mL (≈ 0.0376 µM)
- MIC (Finegoldia magna [5]): 0.25 µg/mL (≈ 0.588 µM)
- MIC (Clostridium perfringens [6]): 0.125 µg/mL (≈ 0.294 µM)
- MIC (Clostridioides difficile [7]): 8 µg/mL (≈ 18.8 µM)
- MIC50 (Bacteroides ovatus): 2 µg/mL (≈ 4.71 µM)
- MIC90 (Bacteroides ovatus): > 16 µg/mL
- MIC50 (Phocaeicola vulgatus): 0.03 µg/mL (≈ 0.0706 µM)
- MIC90 (Phocaeicola vulgatus): 0.5 µg/mL (≈ 1.18 µM)
- MIC50 [8]: 4 µg/mL (≈ 9.41 µM)
- MIC90 [8]: > 16 µg/mL
- MIC50 (Prevotella bivia): 0.03 µg/mL (≈ 0.0706 µM)
- MIC90 (Prevotella bivia): > 16 µg/mL
- MIC50 (Prevotella disiens): ≤ 0.016 µg/mL
- MIC90 (Prevotella disiens): 0.03 µg/mL (≈ 0.0706 µM)
- MIC50 (Prevotella intermedia [9]): ≤ 0.016 µg/mL
- MIC90 (Prevotella intermedia [9]): 0.03 µg/mL (≈ 0.0706 µM)
- MIC50 (Prevotella nigrescens): ≤ 0.016 µg/mL
- MIC90 (Prevotella nigrescens): ≤ 0.016 µg/mL
- MIC50 [10]: 0.03 µg/mL (≈ 0.0706 µM)
- MIC90 [10]: ≤ 0.016 µg/mL
- MIC50 (Prevotella denticola): 0.03 µg/mL (≈ 0.0706 µM)
- MIC90 (Prevotella denticola): 0.03 µg/mL (≈ 0.0706 µM)
- MIC (Prevotella corporis): ≤ 0.016 µg/mL
- MIC50 (Prevotella corporis): ≤ 0.016 µg/mL
- MIC90 (Prevotella corporis): 0.03 µg/mL (≈ 0.0706 µM)
- MIC (Prevotella buccae): ≤ 0.016 µg/mL
- MIC50 (Prevotella buccae): ≤ 0.016 µg/mL
- MIC90 (Prevotella buccae): 0.03 µg/mL (≈ 0.0706 µM)
- MIC [11]: ≤ 0.016 µg/mL
- MIC (Porphyromonas gingivalis): ≤ 0.016 µg/mL
- MIC (Porphyromonas levii): ≤ 0.016 µg/mL
- MIC90 (Fusobacterium nucleatum): 0.125 µg/mL (≈ 0.294 µM)
- MIC50 [12]: 0.06 µg/mL (≈ 0.141 µM)
- MIC90 [12]: 0.25 µg/mL (≈ 0.588 µM)
- MIC50 (Fusobacterium varium): 4 µg/mL (≈ 9.41 µM)
- MIC90 (Fusobacterium varium): 16 µg/mL (≈ 37.6 µM)
- MIC (Fusobacterium mortiferum): 0.06 µg/mL (≈ 0.141 µM)
- MIC50 (Fusobacterium mortiferum): 0.06 µg/mL (≈ 0.141 µM)
- MIC90 (Fusobacterium mortiferum): 0.25 µg/mL (≈ 0.588 µM)
- MIC50 (Finegoldia magna [13]): 2 µg/mL (≈ 4.71 µM)
- MIC90 (Finegoldia magna [13]): > 16 µg/mL
- MIC50 (Parvimonas micra): 0.25 µg/mL (≈ 0.588 µM)
- MIC90 (Parvimonas micra): 0.5 µg/mL (≈ 1.18 µM)
- MIC [14]: 0.03 µg/mL (≈ 0.0706 µM)
- MIC50 [14]: 0.03 µg/mL (≈ 0.0706 µM)
- MIC90 [14]: 0.25 µg/mL (≈ 0.588 µM)
- MIC (Anaerococcus prevotii): 0.125 µg/mL (≈ 0.294 µM)
- MIC (Anaerococcus tetradius): 0.5 µg/mL (≈ 1.18 µM)
- MIC50 (Anaerococcus tetradius): 0.5 µg/mL (≈ 1.18 µM)
- MIC50 [15]: 0.06 µg/mL (≈ 0.141 µM)
- MIC90 [15]: > 16 µg/mL
- MIC50 (Clostridium perfringens [16]): 1 µg/mL (≈ 2.35 µM)
- MIC90 (Clostridium perfringens [16]): 2 µg/mL (≈ 4.71 µM)
- MIC50 (Clostridioides difficile [17]): 8 µg/mL (≈ 18.8 µM)
- MIC90 (Clostridioides difficile [17]): > 16 µg/mL
- MIC50 ([Clostridium] innocuum): 1 µg/mL (≈ 2.35 µM)
- MIC50 (Thomasclavelia ramosa): 4 µg/mL (≈ 9.41 µM)
- MIC [18]: 0.06 µg/mL (≈ 0.141 µM)
- MIC [19]: 0.06 µg/mL (≈ 0.141 µM)
- MIC [20]: 1 µg/mL (≈ 2.35 µM)
- MIC [21]: 8 µg/mL (≈ 18.8 µM)
- MIC (Clostridium cadaveris): 0.03 µg/mL (≈ 0.0706 µM)
